Eleven compounds from PMC5652008 (EBioMedicine, 2017) can be followed below.

Marks after values point to notes of the source that are not given here. Square brackets hold non-standard residues; d marks the D form. Peptide text beside a SMILES is read from it. * marks the point of attachment. Succinyl(4-O-cholesteryl) = CC(C)CCC[C@@H](C)[C@H]1CC[C@H]2[C@@H]3CC=C4C[C@@H](OC(=O)CCC(=O)*)CC[C@]4(C)[C@H]3CC[C@]12C; Sta = CC(C)C[C@H](N)[C@@H](O)CC(=O)O; Palmitoyl = CCCCCCCCCCCCCCCC(=O)*

The target of data set [1] is T1, BACE1 (Homo sapiens, UniProt P56817). Nature of the data set: SPR binding assay on immobilized BACE1. In a few lines:
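SPR at 18 °C in the immobilization buffer. Peptide titrations used 2-fold dilution steps, run either as single-cycle kinetics (5 concentrations) or multi-cycle kinetics (10 concentrations). Two protein surfaces and an activated/deactivated CM5 reference surface were measured in parallel on one sensor.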
(SPR reads the build-up and loss of mass on a sensor chip optically.)

Data set [2] deals with T1, BACE1. Nature of the data set: Cell-based Aβ lowering IC50 assay. The conditions noted are these: for Aβ40 production inhibition in HEK293 APP cells: 16 h / overnight incubation. In a few lines:
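Test compounds, free or Brain Shuttle-coupled, added in serial dilutions to HEK293 cells stably expressing wild-type human APP695, grown in Iscove's medium with 10% FBS to ~80% confluency. Construct dilution buffers served as control. Overnight at 37 °C, 5% CO2. Supernatant Aβ40 read by AlphaLISA: acceptor beads 1 h, then streptavidin donor beads 30 min, both at RT; emission at 615 nm. Compared with vehicle-treated cells; mean ± SEM.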

Data set [3] can be described thus: Thermodynamic. The class given is physicochemical. The conditions noted are these: phosphate buffer. In outline: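 Equilibrium solubility measured in 0.05 M phosphate buffer, pH 6.5.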
Data set [4] relates to Aβ production in human stem-cell derived neurons. Nature of the data set: Human neural stem cell-based Aβ40 inhibition assay. Conditions: 48 h incubation. In outline: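 Neurons differentiated from SB-AD3 human iPSCs (healthy adult donor fibroblasts) via embryoid bodies and dual SMAD inhibition. Doses 0.128–10,000 nM (three independent differentiations) or 0.001024–80 nM (one differentiation), two technical replicates per dose. Vehicle was histidine/NaCl/1.3 mM hydroxypropyl-β-cyclodextrin for peptides and DMSO for small molecules. Aβ40 read by AlphaLISA at 615 nm, compared with vehicle-treated cells; means ± SEM.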

In data set [5] the test system is plasma Aβ. Nature of the data set: Plasma Aβ40 after single i.v. dose in mice. It counts as in vivo, C57BL/6 J mice. The conditions noted are these: 5 h post dose. In outline:
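Nine-week-old female mice received one i.v. injection of test compound at 0.003–3 mg/kg, with the buffer alone as vehicle control; three animals per group. Under anaesthesia, blood was collected into EDTA tubes, spun 8 min at 1600 × g, and plasma diluted 1:10 in 0.2% diethanolamine before solid-phase extraction.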

The mark [6] stands for this setting: pH 6.5, Solubility pH 6.5, Table 1, phosphate buffer 0.05 M.

T1 sequence (P56817 46-501): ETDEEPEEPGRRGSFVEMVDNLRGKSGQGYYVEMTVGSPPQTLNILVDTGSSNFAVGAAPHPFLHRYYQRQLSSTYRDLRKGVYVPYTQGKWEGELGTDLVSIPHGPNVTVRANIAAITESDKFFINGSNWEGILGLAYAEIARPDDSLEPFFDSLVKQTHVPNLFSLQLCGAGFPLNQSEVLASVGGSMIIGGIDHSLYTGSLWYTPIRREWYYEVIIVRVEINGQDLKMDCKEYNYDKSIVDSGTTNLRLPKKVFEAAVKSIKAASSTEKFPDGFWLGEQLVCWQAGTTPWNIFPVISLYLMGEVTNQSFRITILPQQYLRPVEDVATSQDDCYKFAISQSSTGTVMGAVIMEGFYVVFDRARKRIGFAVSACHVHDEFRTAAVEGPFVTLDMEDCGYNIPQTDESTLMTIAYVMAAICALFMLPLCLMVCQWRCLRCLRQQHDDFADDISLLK

`CC[C@H](C)[C@H](NC(=O)[C@H](Cc1ccccc1)NC(=O)[C@H](Cc1ccc(O)cc1)NC(=O)[C@@H]1CCCN1C(=O)[C@@H](N)Cc1ccc(O)cc1)C(=O)N1CCC[C@H]1C(=O)N[C@H](CCCCN)C(=O)NCC(=O)N[C@H](CCCCN)C(=O)NCC(=O)N[C@@H](CCC(=O)O)C(=O)N[C@H](C(=O)N[C@@H](CC(N)=O)C(=O)N[C@@H](CC(C)C)[C@@H](O)CC(=O)N[C@H](C(=O)N[C@@H](C)C(=O)N[C@@H](CCC(=O)O)C(=O)N1CCC[C@@H]1C(N)=O)C(C)C)C(C)C` [Pep#12, Tyr-Pro-Tyr-Phe-Ile-Pro-DLys-Gly-DLys-Gly-Glu-Val-Asn-Sta-Val-Ala-Glu-DPro-NH2]: the kon in data set [1] (BACE1 surface, 18 °C, pH 4.5) is reported as 1.1–1.3·10^5 1/Ms. The “Selectivity for BACE1” value in data set [1] (ratio KD(BACE2)/KD(BACE1)) is > 15 ^a.
In general, IC50 refers to the concentration that inhibits the measured activity by half. With `CC(C)C[C@H](NC(=O)[C@H](CC(N)=O)NC(=O)[C@@H](NC(=O)[C@@H](N)CCC(=O)O)C(C)C)[C@@H](O)CC(=O)N[C@H](C(=O)N[C@@H](C)C(=O)N[C@@H](CCC(=O)O)C(=O)N1CCC[C@@H]1C(=O)N[C@@H](CCCCN)C(N)=O)C(C)C` [Pep#2, Glu-Val-Asn-Sta-Val-Ala-Glu-DPro-Lys-NH2] (H-EVN[Sta]VAE[dP]K-NH2; N-terminus assumed), in data set [2], the half-maximal inhibitory concentration (IC50) was greater than 40000 nM.
The term thermodynamic solubility denotes solubility found after equilibrating the solid with the medium. In turn, `CC[C@H](C)[C@H](NC(=O)[C@H](Cc1ccccc1)NC(=O)[C@H](Cc1ccc(O)cc1)NC(=O)[C@@H]1CCCN1C(=O)[C@@H](N)Cc1ccc(O)cc1)C(=O)N1CCC[C@H]1C(=O)N[C@@H](C)C(=O)NCC(=O)N[C@H](CCCCN)C(=O)NCC(=O)N[C@@H](CCC(=O)O)C(=O)N[C@H](C(=O)N[C@@H](CC(N)=O)C(=O)N[C@@H](CC(C)C)[C@@H](O)CC(=O)N[C@H](C(=O)N[C@@H](C)C(=O)N[C@@H](CCC(=O)O)C(=O)N1CCC[C@@H]1C(=O)N[C@@H](CCCCNC(=O)CCC(=O)O[C@H]1CC[C@@]2(C)C(=CC[C@H]3[C@@H]4CC[C@H]([C@H](C)CCCC(C)C)[C@@]4(C)CC[C@@H]32)C1)C(N)=O)C(C)C)C(C)C` [Pep#10, Tyr-Pro-Tyr-Phe-Ile-Pro-Ala-Gly-DLys-Gly-Glu-Val-Asn-Sta-Val-Ala-Glu-DPro-Lys(Chol'ester’)-NH2] (H-YPYFIPAG[dK]GEVN[Sta]VAE[dP]K(Succinyl(4-O-cholesteryl))-NH2; N-terminus assumed) returned a solubility (thermodynamic) in data set [3] (pH 6.5) greater than 2450 µg/mL.
With `CC[C@H](C)[C@H](NC(=O)[C@H](Cc1ccccc1)NC(=O)[C@H](Cc1ccc(O)cc1)NC(=O)[C@@H]1CCCN1C(=O)[C@H](Cc1ccc(O)cc1)NC(=O)CNC(=O)CNC(=O)CN)C(=O)N1CCC[C@H]1C(=O)N[C@H](CCCCN)C(=O)NCC(=O)N[C@H](CCCCN)C(=O)NCC(=O)N[C@@H](CCC(=O)O)C(=O)N[C@H](C(=O)N[C@@H](CC(N)=O)C(=O)N[C@@H](CC(C)C)[C@@H](O)CC(=O)N[C@H](C(=O)N[C@@H](C)C(=O)N[C@@H](CCC(=O)O)C(=O)N1CCC[C@@H]1C(N)=O)C(C)C)C(C)C` [Pep#16, Gly-Gly-Gly-Tyr-Pro-Tyr-Phe-Ile-Pro-DLys-Gly-DLys-Gly-Glu-Val-Asn-Sta-Val-Ala-Glu-DPro-NH2] (H-GGGYPYFIP[dK]G[dK]GEVN[Sta]VAE[dP]-NH2; N-terminus assumed), the “Aβ production inhibition in human stem-cell derived neurons” value in data set [4] was “able to reduce the Aβ production”. Moreover, the “Aβ40 production inhibition in HEK293 APP cells” value in data set [2] is given as “blocked production of Aβ40”.
Consider `CCCCCCCCCCCCCCCC(=O)NCCCC[C@H](NC(=O)[C@H]1CCCN1C(=O)[C@H](CCC(=O)O)NC(=O)[C@H](C)NC(=O)[C@@H](NC(=O)C[C@H](O)[C@H](CC(C)C)NC(=O)[C@H](CC(N)=O)NC(=O)[C@@H](NC(=O)[C@H](CCC(=O)O)NC(=O)CNC(=O)[C@@H](CCCCN)NC(=O)CNC(=O)[C@H](CC(C)C)NC(=O)[C@@H]1CCCN1C(=O)[C@@H](NC(=O)[C@H](Cc1ccccc1)NC(=O)[C@H](CCCCN)NC(=O)[C@@H]1CCCN1C(=O)[C@H](Cc1ccc(O)cc1)NC(=O)CNC(=O)CNC(=O)CN)[C@@H](C)CC)C(C)C)C(C)C)C(N)=O` [Pep#15, Gly-Gly-Gly-Tyr-Pro-Lys-Phe-Ile-Pro-Leu-Gly-DLys-Gly-Glu-Val-Asn-Sta-Val-Ala-Glu-DPro-Lys(Palmitoyl)-NH2] (H-GGGYPKFIPLG[dK]GEVN[Sta]VAE[dP]K(Palmitoyl)-NH2; N-terminus assumed), for which the “Aβ production inhibition in human stem-cell derived neurons” value in data set [4] is “able to reduce the Aβ production”. Further, the “Plasma Aβ40 inhibition” value in data set [5] (0.003-3 mg/kg i.v., uncoupled peptides) is given as “Dose-dependent inhibition”. In data set [5] (3 mg/kg i.v., uncoupled peptide), the “Plasma Aβ level reduction” value came to 50%. Moreover, the “Aβ40 production inhibition in HEK293 APP cells” value in data set [2] is “blocked production of Aβ40”.
The compound `CC(C)CCC[C@@H](C)[C@H]1CC[C@H]2[C@@H]3CC=C4C[C@@H](OC(=O)CCC(=O)NCCCC[C@H](NC(=O)[C@H]5CCCN5C(=O)[C@H](CCC(=O)O)NC(=O)[C@H](C)NC(=O)[C@@H](NC(=O)C[C@H](O)[C@H](CC(C)C)NC(=O)[C@H](CC(N)=O)NC(=O)[C@@H](NC(=O)[C@@H](N)CCC(=O)O)C(C)C)C(C)C)C(N)=O)CC[C@]4(C)[C@H]3CC[C@]12C` [Pep#3, Glu-Val-Asn-Sta-Val-Ala-Glu-DPro-Lys(ε-Chol'ester’)-NH2] (H-EVN[Sta]VAE[dP]K(Succinyl(4-O-cholesteryl))-NH2; N-terminus assumed) displayed a thermodynamic solubility in data set [3] (pH 6.5) greater than 3000 µg/mL. The compound also had an IC50 in data set [2] of 0.4 nM.
For `CCCCCCCCCCCCCCCC(=O)NCCCC[C@H](NC(=O)[C@H]1CCCN1C(=O)[C@H](CCC(=O)O)NC(=O)[C@H](C)NC(=O)[C@@H](NC(=O)C[C@H](O)[C@H](CC(C)C)NC(=O)[C@H](CC(N)=O)NC(=O)[C@@H](NC(=O)[C@@H](N)CCC(=O)O)C(C)C)C(C)C)C(N)=O` [Pep#4, Glu-Val-Asn-Sta-Val-Ala-Glu-DPro-Lys(ε-Palmitoyl)-NH2] (H-EVN[Sta]VAE[dP]K(Palmitoyl)-NH2; N-terminus assumed), in that order: less than 1 µg/mL and 6 nM.
As for “Ac-YPYFLPISAK-NH2 [Pep#6, Ac-Tyr-Pro-Tyr-Phe-Leu-Pro-Ile-Ser-Ala-Lys-NH2, reference compound]”, the IC50 in data set [2] was greater than 40000 nM.
Turning to `CC[C@H](C)[C@H](NC(=O)[C@H](Cc1ccccc1)NC(=O)[C@H](Cc1ccc(O)cc1)NC(=O)[C@@H]1CCCN1C(=O)[C@@H](N)Cc1ccc(O)cc1)C(=O)N1CCC[C@H]1C(=O)N[C@@H](CC(C)C)C(=O)NCC(=O)NCC(=O)NCC(=O)N[C@@H](CCC(=O)O)C(=O)N[C@H](C(=O)N[C@@H](CC(N)=O)C(=O)N[C@@H](CC(C)C)[C@@H](O)CC(=O)N[C@H](C(=O)N[C@@H](C)C(=O)N[C@@H](CCC(=O)O)C(=O)N1CCC[C@@H]1C(=O)N[C@@H](CCCCNC(=O)CCC(=O)O[C@H]1CC[C@@]2(C)C(=CC[C@H]3[C@@H]4CC[C@H]([C@H](C)CCCC(C)C)[C@@]4(C)CC[C@@H]32)C1)C(N)=O)C(C)C)C(C)C` [Pep#7, Tyr-Pro-Tyr-Phe-Ile-Pro-Leu-Gly-Gly-Gly-Glu-Val-Asn-Sta-Val-Ala-Glu-DPro-Lys(Chol'ester’)-NH2], the thermodynamic solubility in data set [3] (setting [6]) is less than 1 µg/mL.
On to `CC[C@H](C)[C@H](NC(=O)[C@H](Cc1ccccc1)NC(=O)[C@H](Cc1ccc(O)cc1)NC(=O)[C@@H]1CCCN1C(=O)[C@H](Cc1ccc(O)cc1)NC(C)=O)C(=O)N1CCC[C@H]1C(=O)N[C@@H](CC(C)C)C(N)=O` [Pep#5, Ac-Tyr-Pro-Tyr-Phe-Ile-Pro-Leu-NH2], for which the concentration for half-maximal inhibition (IC50) in data set [2] is greater than 40000 nM.
`CC[C@H](C)[C@H](NC(=O)[C@H](Cc1ccccc1)NC(=O)[C@H](Cc1ccc(O)cc1)NC(=O)[C@@H]1CCCN1C(=O)[C@@H](N)Cc1ccc(O)cc1)C(=O)N1CCC[C@H]1C(=O)N[C@H](CCCCN)C(=O)NCC(=O)N[C@H](CCCCN)C(=O)NCC(=O)N[C@@H](CCC(=O)O)C(=O)N[C@H](C(=O)N[C@@H](CC(N)=O)C(=O)N[C@@H](CC(C)C)[C@@H](O)CC(=O)N[C@H](C(=O)N[C@@H](C)C(=O)N[C@@H](CCC(=O)O)C(=O)N1CCC[C@@H]1C(=O)N[C@@H](CCCCNC(=O)CCC(=O)O[C@H]1CC[C@@]2(C)C(=CC[C@H]3[C@@H]4CC[C@H]([C@H](C)CCCC(C)C)[C@@]4(C)CC[C@@H]32)C1)C(N)=O)C(C)C)C(C)C` [Pep#9, Tyr-Pro-Tyr-Phe-Ile-Pro-DLys-Gly-DLys-Gly-Glu-Val-Asn-Sta-Val-Ala-Glu-DPro-Lys(Chol'ester’)-NH2]: in data set [3] (setting [6]), the solubility (thermodynamic) is greater than 718 µg/mL.
